MC4R antag cAMP – blocks human MC4R cAMP signaling; MC4R-expressing cells, MTII-stimulated cAMP, LANCE TR-FRET; inhibition, % at 6.5 µM; 360,000 compounds, 0.48% hits; AID 540295;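 active = inhibition above its plate's cutoff, the mean of tested wells on that plate plus 3 SD, cut at about 29% in these data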
Target sequence (P32245 whole entry, looked up): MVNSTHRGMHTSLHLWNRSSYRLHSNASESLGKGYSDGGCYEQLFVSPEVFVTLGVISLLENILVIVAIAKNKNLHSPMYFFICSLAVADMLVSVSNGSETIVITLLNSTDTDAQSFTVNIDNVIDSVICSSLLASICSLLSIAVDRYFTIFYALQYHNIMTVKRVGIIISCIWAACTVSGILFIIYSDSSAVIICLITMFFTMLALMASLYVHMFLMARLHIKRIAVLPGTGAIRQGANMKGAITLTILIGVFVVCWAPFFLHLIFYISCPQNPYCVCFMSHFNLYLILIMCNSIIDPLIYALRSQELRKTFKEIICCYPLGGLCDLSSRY
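Assay system: U2OS cells stably expressing human melanocortin 4 receptor (MC4R) / Dosing: 6.5 µM / Timing: compound 30 min, challenge 1 h, detection 1 h / Measured by: Eu-cAMP/anti-cAMP TR-FRET, emission 671 nm / Replicates: singlicate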
AHR act – activates the human aryl hydrocarbon receptor; P35869; AHR-responsive luciferase reporter cells, luminescence; activation, % at 5 µM; 320,000 compounds, 2.5% hits; in the data active = activation above about 47%
m5-HT2A agonist – activates the mouse 5-HT2A serotonin receptor; activation, % at 7.6 µM; CHO-K1 mHTR2A beta-arrestin complementation, luminescence; percent of 30 µM serotonin response; 360,000 compounds, 0.66% hits; P35363;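 active = activation above a run cutoff, the mean activation of all tested compounds plus 3 SD, cut at about 14% in these data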
MC4R ag barr – human MC4R agonism via beta-arrestin; P32245; U2OS MC4R beta-arrestin complementation, luminescence; percent of melanotan II response, DMSO zero; activation, % at 8.9 µM; 360,000 compounds, 0.98% hits; AID 540308;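 active = activation above a per-plate cutoff, the mean activation of sample wells on that plate plus 3 SD, cut at about 8% in these data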
GAA850 FXN act – frataxin GAA850 promoter activation | HEK293 lucGAA850 FXN promoter luciferase reporter, 24 h; percent of 10 µM SAHA response | activation, % at 6 µM | 360,000 compounds, 0.56% hits | AID 540364;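 active = activation above the average of all compounds screened plus 3 SD, cutoff fixed separately per campaign, cut at about 7.5% in these data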
MC4R barr ag – human MC4R beta-arrestin agonism confirmation; shares compounds with MC4R ag barr; activation, % at 8.9 µM; 2,400 compounds, 31% hits; AID 602192; U2OS MC4R beta-arrestin recruitment, luminescence; scaled DMSO 0%, Melanotan II 100%;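 active = mean activation across replicates above the hit cutoff set in the earlier primary screen, cut at about 8% in these data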
MOR-DOR barr ag – OPRM1-OPRD1 heterodimer agonism counter-screen | 2,400 compounds, 5.8% hits | activation, % at 9.2 µM | shares compounds with MC4R ag barr | AID 602194 | U2OS PathHunter beta-arrestin, beta-gal luminescence; percent of deltorphin B response, DMSO zero;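 active = mean activation across replicates exceeds the hit threshold derived in the earlier primary screen, cut at about 18% in these data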
Of the large screens only hits and unclear results are named; the others gave an inactive call (follow-up assays come after a bar, where shown). Sampled rows, rich in hits. Any-hit rate of the full collection: about 4.7%.

CCCCC(=O)OCC(=O)N1N=C(c2c[nH]c3ccccc23)C(O)C1c1ccc(OC)cc1 (stereo not drawn)	MC4R ag barr 15 | MC4R barr ag 8.3 | MOR-DOR barr ag inactive
CC(=O)C(c1ccccc1)C(c1ccccc1)C(C)[N+](=O)[O-] (stereo not drawn)	MC4R ag barr 21 | MC4R barr ag inactive | MOR-DOR barr ag inactive
Nc1c2nc(-c3ccccc3)[nH]c(=O)c2nc(=O)n1-c1ccccc1	MC4R ag barr 15 | MC4R barr ag inactive | MOR-DOR barr ag inactive
Cc1ccc(Cc2c(-c3ccc(Cl)cc3)nc3c(C)cc(Br)cn23)cc1	none (no result: MC4R antag cAMP, AHR act, MC4R ag barr, GAA850 FXN act)
O=C(CCc1ccccc1)N/N=C/c1cc(Br)ccc1O	MC4R ag barr 15 | MC4R barr ag inactive | MOR-DOR barr ag inactive
Cc1ccc(C)c(N2CCN(S(=O)(=O)c3ccc4[nH]c(=O)ccc4c3)CC2)c1	MC4R ag barr 17 | MC4R barr ag inactive | MOR-DOR barr ag inactive
Cc1ccc(C(=O)Nc2ccc(S(=O)(=O)NC3=NCCCCC3)cc2)cc1S(=O)(=O)N1CCOCC1	none
CC(C)(C)n1cnnc1Sc1ncccc1[N+](=O)[O-]	none
CCN(CC)c1ccc2cc(C(=O)NCc3ccc(F)cc3)c(=N)oc2c1	MC4R ag barr 13 | MC4R barr ag inactive | MOR-DOR barr ag inactive
OCc1cccc(-c2csc(C(O)c3ccco3)n2)c1 (stereo not drawn)	none (no result: AHR act)
O=C(C[C@H]1C(=O)N(c2ccccc2)C[C@@H]1Cc1ccccc1)Nc1ccc(Br)cc1	MC4R ag barr 13.8 (no result: AHR act) | MC4R barr ag inactive | MOR-DOR barr ag inactive
Cc1cc(=O)n(CC(=O)NCCN2CCOCC2)c2c1c(C)nn2-c1ccccc1	none
Cc1ccc2c(C)c(C(=O)Nc3nnc(C)s3)oc2c1	none
O=C(CCNC(=O)c1ccccc1)Nc1ccc(Cl)c(S(=O)(=O)N2CCCCC2)c1	none
O=C(c1cnc2ccc3ccccc3c2c1)c1cc(F)ccc1O	MC4R ag barr 22 | MC4R barr ag inactive | MOR-DOR barr ag inactive
COc1ccc(CC(=O)Nc2ccc(N3CCOCC3)cc2)cc1OC	MC4R ag barr 9.6 | MC4R barr ag 9.6 | MOR-DOR barr ag inactive
O=C(Nc1ccc(Cl)c(Cl)c1)c1csc(-c2ccccc2)n1	AHR act 74, MC4R ag barr 20 | MC4R barr ag inactive | MOR-DOR barr ag inactive
COc1ccccc1CNC(=O)C1CCC(CNS(=O)(=O)c2ccc(C)cc2)CC1 (stereo not drawn)	none
CCCn1c(SCC(=O)N2N=C3/C(=C/c4ccc(OC)cc4)CCCC3C2c2ccc(OC)cc2)n[nH]c1=O (stereo not drawn)	MC4R ag barr 13 | MC4R barr ag 14 | MOR-DOR barr ag inactive
Cn1c(=N)n(CC(=O)c2ccccc2)c2ccccc21	none
COc1ccc(S(=O)(=O)N(C)CC(=O)Nc2ccc(C(F)(F)F)cc2)cc1Cl	MC4R ag barr 17 | MC4R barr ag inactive | MOR-DOR barr ag inactive
Oc1ccccc1/C=N/NC(=S)NC1CC2CCC1C2 (stereo not drawn)	MC4R ag barr 12.3 | MC4R barr ag inactive | MOR-DOR barr ag inactive
Cc1ccc(O)c(C(=O)/C=C/c2ccc3c(c2)OCCCO3)c1	MC4R ag barr 23 | MC4R barr ag 24 | MOR-DOR barr ag inactive
COc1ccc(NC(=O)Nc2c(C)n(C)n(-c3ccccc3)c2=O)c(OC)c1	none
CCCOc1ccc2c(c1)C(=NN=C(N)N)c1cc(OCCC)ccc1-2	MC4R ag barr 14 | MC4R barr ag 11 | MOR-DOR barr ag inactive
Cc1cc(C)cc(NC(=O)CCc2nc3sc4c(c3c(=O)[nH]2)CCCC4)c1	AHR act 59, MC4R ag barr 13 | MC4R barr ag inactive | MOR-DOR barr ag inactive
Cc1noc(C(=O)Nc2ccc(Cl)cc2)c1Cl	none (no result: MC4R antag cAMP, m5-HT2A agonist, MC4R ag barr, GAA850 FXN act)
Cc1nn(-c2ccccc2)c2sc(C(=O)NC3CCCCC3)cc12	none
CCCCCCOc1ccc(/C(C)=N/NC2=NCCN2)cc1	MC4R ag barr 11 | MC4R barr ag 29 | MOR-DOR barr ag inactive
COc1ccc2nc(N3C(=O)C(O)=C(C(=O)c4ccco4)C3c3ccc(OC)c(OC)c3)sc2c1 (stereo not drawn)	none (no result: AHR act)
CC(C)(C)C1CCc2onc(C(=O)Nc3ccc4c(c3)OCO4)c2C1 (stereo not drawn)	MC4R ag barr 12 | MC4R barr ag inactive | MOR-DOR barr ag inactive
COc1ccc(Br)c(Cn2c(C)c(C(=O)NCc3cccc([N+](=O)[O-])c3)sc2=O)c1	none (no result: AHR act)
CC1Sc2ccc(C(=O)OCc3ccccc3Cl)cc2NC1=O (stereo not drawn)	MC4R ag barr 35 | MC4R barr ag inactive | MOR-DOR barr ag inactive
Cn1c(=O)oc2cc(S(=O)(=O)N3CCN(c4cccc(Cl)c4)CC3)ccc21	MC4R ag barr 10.6 | MC4R barr ag inactive | MOR-DOR barr ag inactive
Cc1ccc(C(C)C)c(OCCCNCc2cccnc2)c1	none
Cc1cnc(-c2nc3ccccc3n2C(C(=O)NC(C)(C)C)c2ccccc2)cn1 (stereo not drawn)	none (no result: MC4R antag cAMP, AHR act, MC4R ag barr, GAA850 FXN act)
CCOC(=O)c1[nH]c2ccc(Cl)cc2c1NC(=O)/C=C/c1ccc2c(c1)OCO2	MC4R ag barr 38 | MC4R barr ag inactive | MOR-DOR barr ag inactive
O=C(O)C1OCC2(CO1)COC(C(=O)O)OC2 (stereo not drawn)	none (no result: AHR act)
Cc1cc(C)c(S(=O)(=O)c2ccc(Cl)cc2)c(Cl)n1	none
O=C(COc1cccc2ccccc12)NNC(=O)CSCCO	none
COc1cccc2cc(C(=O)c3ccc([N+](=O)[O-])cc3)oc12	MC4R ag barr 20 | MC4R barr ag inactive | MOR-DOR barr ag inactive
CC(C)CN(CC(C)C)CC(O)COc1ccc([N+](=O)[O-])cc1 (stereo not drawn)	MC4R ag barr 10 | MC4R barr ag inactive | MOR-DOR barr ag inactive
Cc1ccc(S(=O)(=O)NCc2ccc(C(=O)N3CCN(c4ccc([N+](=O)[O-])cc4)CC3)cc2)cc1	none
O=C(Cn1nc(C(=O)O)c2ccccc2c1=O)Nc1cccc(S(=O)(=O)N2CCCC2)c1	none (no result: AHR act)
CCc1nn2c(N)c(/C=C3\C=Nc4ccccc43)c(=O)nc2s1	none
CCOCCCNCC(=O)NC1(C)C2CCC(C2)C1(C)C (stereo not drawn)	none
COc1ccccc1CN1CC(C(=O)NCCCCc2ccccn2)CCC1=O (stereo not drawn)	none (no result: AHR act)
Cc1ccc(C)c(OCc2ccc(C(=O)NN)o2)c1	MC4R ag barr 14.5 | MC4R barr ag inactive | MOR-DOR barr ag inactive
COc1ccc(C2C(=O)c3ccccc3C2=Nc2ccc(Br)cc2)cc1 (stereo not drawn)	MC4R ag barr 26 | MC4R barr ag 11 | MOR-DOR barr ag inactive
CC(=O)Nc1ccc(S(=O)(=O)NCCC(=O)NCc2ccco2)cc1	none (no result: AHR act)

From PubChem
